Measured values taken from ChEMBL document CHEMBL1129477, “Structure-activity relationships of the quinolone antibacterials against mycobacteria: effect of structural changes at N-1 and C-7” (J Med Chem, 1996).
In brackets after ≈: the same amount, converted by molar mass.

What was measured:
Assay type in all cases: functional
[1] = test system: Mycolicibacterium smegmatis; experiment: Anti-bacterial activity tested against Mycobacterium smegmatis (ATCG 19420)
Pseudomonas aeruginosa = experiment: Anti-bacterial activity tested against Gram-negative PA-7 bacterium
Procedure, shortened: (§1)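 Standard microtitration MIC determination (µg/mL) against four representative Gram-negative and Gram-positive bacterial strains.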

[2] = test system: Mycolicibacterium fortuitum; experiment: Anti-bacterial activity tested against Mycobacterium fortuitum (ATCG 6841)
Staphylococcus aureus = experiment: Anti-bacterial activity was tested against Gram-positive SA-13 bacterium; procedure, shortened: as §1
Escherichia coli = experiment: Anti-bacterial activity was tested against Gram-negative EC-1 bacterium; procedure, shortened: as §1
Streptococcus pyogenes = experiment: Anti-bacterial activity tested against Gram-positive SP1-1 bacterium; procedure, shortened: as §1

Row | SMILES | MIC [1] [µg/mL] | MIC (Pseudomonas aeruginosa) [µg/mL] | MIC [2] [µg/mL] | MIC (Staphylococcus aureus) [µg/mL] | MIC (Escherichia coli) [µg/mL] | MIC (Streptococcus pyogenes) [µg/mL]
1 | CN1CCN(c2cc3c(cc2F)c(=O)c(C(=O)O)cn3-c2ccc(F)cc2F)CC1 | 0.5 (≈ 1.2 µM) | 0.8 (≈ 1.92 µM) | 0.25 (≈ 0.599 µM) | 0.2 (≈ 0.479 µM) | 0.2 (≈ 0.479 µM) | 1.6 (≈ 3.83 µM)
2 | CCNCC1CCN(c2cc3c(cc2F)c(=O)c(C(=O)O)cn3C2CC2)C1 (stereo not drawn) | 0.5 (≈ 1.34 µM) | 1.6 (≈ 4.28 µM) | 0.5 (≈ 1.34 µM) | 0.8 (≈ 2.14 µM) | 0.1 (≈ 0.268 µM) | 0.8 (≈ 2.14 µM)
3 | CC1CN(c2cc3c(cc2F)c(=O)c(C(=O)O)cn3C2CC2)CC(C)N1 (stereo not drawn) | 0.13 (≈ 0.362 µM) | 0.8 (≈ 2.23 µM) | 0.06 (≈ 0.167 µM) | 0.4 (≈ 1.11 µM) | 0.05 (≈ 0.139 µM) | > 3.1
4 | O=C(O)c1cn(C2CCC2)c2cc(N3CCNCC3)c(F)cc2c1=O | 2 (≈ 5.79 µM) | 1.6 (≈ 4.63 µM) | 0.5 (≈ 1.45 µM) | 3.1 (≈ 8.98 µM) | 0.4 (≈ 1.16 µM) | > 3.1
5 | CCn1cc(C(=O)O)c(=O)c2cc(F)c(N3CC(C)NC(C)C3)cc21 (stereo not drawn) | 1 (≈ 2.88 µM) | 3.1 (≈ 8.92 µM) | 0.13 (≈ 0.374 µM) | 0.8 (≈ 2.3 µM) | 0.4 (≈ 1.15 µM) | > 3.1
6 | CNCC1CCN(c2cc3c(cc2F)c(=O)c(C(=O)O)cn3C(C)C)C1 (stereo not drawn) | 8 (≈ 22.1 µM) | > 3.1 | 2 (≈ 5.53 µM) | 3.1 (≈ 8.58 µM) | 3.1 (≈ 8.58 µM) | 3.1 (≈ 8.58 µM)
7 | CCC1CN(c2cc3c(cc2F)c(=O)c(C(=O)O)cn3C2CC2)CCN1 (stereo not drawn) | 0.25 (≈ 0.696 µM) | 0.8 (≈ 2.23 µM) | 0.13 (≈ 0.362 µM) | 0.8 (≈ 2.23 µM) | 0.1 (≈ 0.278 µM) | 0.8 (≈ 2.23 µM)
8 | CCn1cc(C(=O)O)c(=O)c2cc(F)c(N3CCNC(C)C3)cc21 (stereo not drawn) | 2 (≈ 6 µM) | > 3.1 | 1 (≈ 3 µM) | 3.1 (≈ 9.3 µM) | 0.2 (≈ 0.6 µM) | > 3.1
9 | CC1CN(c2cc3c(cc2F)c(=O)c(C(=O)O)cn3C2CCC2)CCN1 (stereo not drawn) | 1 (≈ 2.78 µM) | 1.6 (≈ 4.45 µM) | 0.25 (≈ 0.696 µM) | 3.1 (≈ 8.63 µM) | 0.4 (≈ 1.11 µM) | > 3.1
10 | CCN1CCN(c2cc3c(cc2F)c(=O)c(C(=O)O)cn3C(C)C)CC1 | 4 (≈ 11.1 µM) | > 3.1 | 1 (≈ 2.77 µM) | 3.1 (≈ 8.58 µM) | 1.6 (≈ 4.43 µM) | > 3.1
11 | CC(C)NCC1CCN(c2cc3c(cc2F)c(=O)c(C(=O)O)cn3C2CC2)C1 (stereo not drawn) | 0.5 (≈ 1.29 µM) | 3.1 (≈ 8 µM) | 0.25 (≈ 0.645 µM) | 0.4 (≈ 1.03 µM) | 0.4 (≈ 1.03 µM) | 1.6 (≈ 4.13 µM)
12 | CC1(CN)CCN(c2cc3c(cc2F)c(=O)c(C(=O)O)cn3C2CC2)C1 (stereo not drawn) | 0.06 (≈ 0.167 µM) | 0.4 (≈ 1.11 µM) | < 0.03 | 0.1 (≈ 0.278 µM) | 0.4 (≈ 1.11 µM) | 0.05 (≈ 0.139 µM)
13 | NC1CCN(c2cc3c(cc2F)c(=O)c(C(=O)O)cn3-c2ccc(F)cc2F)C1 (stereo not drawn) | 0.13 (≈ 0.322 µM) | 0.2 (≈ 0.496 µM) | 0.13 (≈ 0.322 µM) | 0.05 (≈ 0.124 µM) | 0.03 (≈ 0.0744 µM) | 0.1 (≈ 0.248 µM)
14 | CC1CN(c2cc3c(cc2F)c(=O)c(C(=O)O)cn3-c2ccc(F)cc2F)CC(C)N1 (stereo not drawn) | 0.5 (≈ 1.16 µM) | 0.8 (≈ 1.85 µM) | 0.25 (≈ 0.579 µM) | 0.4 (≈ 0.927 µM) | 0.4 (≈ 0.927 µM) | 0.8 (≈ 1.85 µM)
15 | CCN1CCN(c2cc3c(cc2F)c(=O)c(C(=O)O)cn3C2CC2)CC1 [ENROFLOXACIN] | 0.13 (≈ 0.362 µM) | 0.8 (≈ 2.23 µM) | 0.06 (≈ 0.167 µM) | 0.2 (≈ 0.556 µM) | 0.05 (≈ 0.139 µM) | 0.8 (≈ 2.23 µM)
16 | CCn1cc(C(=O)O)c(=O)c2cc(F)c(N3CCNCC3)cc21 [NORFLOXACIN] | 2 (≈ 6.26 µM) | 0.8 (≈ 2.51 µM) | 0.5 (≈ 1.57 µM) | 3.1 (≈ 9.71 µM) | 0.1 (≈ 0.313 µM) | > 3.1
17 | C[C@@H]1CN(c2c(F)c(N)c3c(=O)c(C(=O)O)cn(C4CC4)c3c2F)C[C@H](C)N1 [SPARFLOXACIN] | 0.13 (≈ 0.331 µM) | 0.8 (≈ 2.04 µM) | 0.06 (≈ 0.153 µM) | 0.05 (≈ 0.127 µM) | 0.025 (≈ 0.0637 µM) | 0.1 (≈ 0.255 µM)
18 | CC1CN(c2cc3c(cc2F)c(=O)c(C(=O)O)cn3-c2ccc(F)cc2F)CCN1 (stereo not drawn) [TEMAFLOXACIN] | 0.5 (≈ 1.2 µM) | 0.8 (≈ 1.92 µM) | 0.13 (≈ 0.311 µM) | 0.4 (≈ 0.958 µM) | 0.1 (≈ 0.24 µM) | 0.4 (≈ 0.958 µM)
